experiment: Toxicity liver stage against HepG2, at 10uM; type: cell-based; parameters: test concentration 10 uM, cell line HepG2-A16-CD81EGFP; details: human, HepG2-A16-CD81EGFP cells; read-out: INHIBITION
Outline: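 Uninfected HepG2-A16-CD81EGFP cells, 3 × 10^3 per well, 1536-well, plated on prespotted compound at 10 μM final, parasite-free screening media added to match infected plates; puromycin 10 μM positive, DMSO 0.5% negative; run in parallel with 48 h PbLuc assay at 37 °C, 5% CO2; viability by CellTiter-Glo luminescence, normalized to controls.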

Row | SMILES | cytotoxicity at 10 µM
1 | O=C(CN1CCN(C(=O)c2ccccc2)CC1)Nc1ncc(Br)cc1Br | 8.63%
2 | Cc1nccc(-c2cccc(NCc3nc(C(C)C)no3)c2)n1 | 5.75%
3 | O=C(C[C@@H]1COC[C@H]2CN(Cc3ccncc3)C[C@@H]12)N1CCCC1 | -2.3%
4 | CN(C)CCCNC(=O)c1ccccc1NC(=O)c1cc(Cl)ccc1Cl | -17%
5 | CN(C)c1nccc(C2CCN(C3CCCCC3O)CC2)n1 (stereo unspecified) | 1.98%
6 | Cc1nc2ccc(C(=O)N3C[C@@H](O)[C@H](N4CCCC4)C3)cc2[nH]1 | -8.66%
7 | NCc1cnn(-c2ccccc2C(=O)NCc2ccccc2Cl)c1 | -3.52%
8 | COCCC(=O)N1CCCC(c2nc(O)cc(-c3ccncc3)n2)C1 (stereo unspecified) | -24.9%
9 | Cc1ncsc1-c1nnc(C2CCN(Cc3ccccc3)CC2)o1 | -6.39%
10 | c1cnc(-c2cnc(N3CCSCC3)nc2C2CCCO2)cn1 (stereo unspecified) | 4.4%
11 | Cc1cccc(-n2cnc(Cl)c2CO)c1 | -11.8%
12 | CC1(C)COCCN1C(=O)c1ccc(Cn2cncn2)cc1 | -5.85%
13 | CC(C)C(NC(=O)c1nc(N2CCOCC2)ncc1Cl)c1cccs1 (stereo unspecified) | -44.3%
14 | Cc1nc(-c2cccs2)ccc1C(=O)N1CCN(CCO)CC1 | -56%
15 | CCC(=O)Nc1ccc(F)cc1OC | -26.1%
16 | CS(=O)(=O)N1CCC(C(=O)Nc2nnc(C(F)(F)F)[nH]2)CC1 | 9.52%
17 | CCOC(C)C(=O)Nc1cc(S(=O)(=O)NC2CC2)ccc1F (stereo unspecified) | -7.51%
18 | CCN(C(=O)Cc1ccc(NCc2nccn2C)cc1)c1ccccc1 | -2.09%
19 | CC(=O)NC1CCN(C(=O)Nc2cccc(SC(F)F)c2)CC1 | -0.598%
20 | CN(CCOCC1CC1)C(=O)Nc1ccc([S+](C)[O-])cc1 (stereo unspecified) | 19.4%
21 | CC(C)c1noc(C(C)N2CCN(Cc3noc(C4CC4)n3)CC2)n1 (stereo unspecified) | 3.01%
22 | CC(C(=O)Nc1cccc(F)c1)N(C)CCN1CCOCC1 (stereo unspecified) | -9.19%
23 | Cc1nn(C)c(C)c1S(=O)(=O)N(CC(N)=O)CC(C)C | 10.5%

Row | SMILES | cytotoxicity at 10 µM
24 | CC(Oc1cc(Cl)cc(Cl)c1)C(=O)NCCOCC(N)=O (stereo unspecified) | -5.82%
25 | COc1cc(CNC(=O)c2csc(Br)c2)ccn1 | -5.76%
26 | Cn1cc(C2(C)CN(Cc3ccc(N4CCCC4)nc3)CCO2)cn1 (stereo unspecified) | 8.32%
27 | CS(=O)(=O)NCCNC(=O)C1(c2ccc(F)cc2)CC1 | 1.93%
28 | Cn1c(NC(=O)CNC(=O)C2CCCC2)nc2cc(Cl)ccc21 | -4.53%
29 | COCCN(CCC#N)S(=O)(=O)c1cc(F)ccc1F | -9.91%
30 | CN(CC(=O)N1CCCC1c1noc(C2CC2)n1)S(C)(=O)=O (stereo unspecified) | -8.2%
31 | O=C(Cn1cccn1)NCC(c1cccs1)N1CCCC1 (stereo unspecified) | 11.9%
32 | NC(=O)NC(=O)CCN1CCCC1c1cccc2c1OCCO2 (stereo unspecified) | -5.35%
33 | O=C(CSc1ccc2c(c1)OCCO2)NS(=O)(=O)c1cc(F)ccc1F | -3.47%
34 | Cc1ccc(C(O)CNC(=O)c2cccnc2O)cc1 (stereo unspecified) | 11%
35 | Cc1n[nH]c(C2CN(C(=O)c3ccc(Cl)o3)CCO2)n1 (stereo unspecified) | -5.59%
36 | Cc1cnn(CC(C)NCc2nc(-c3ccoc3)no2)c1 (stereo unspecified) | 23.3%
37 | Cc1nc(-c2ccsc2)ccc1C(=O)N(C)CC1CC1 | 2.83%
38 | CCOC(C)c1noc(CN2CCN(CC3CCCC3)CC2)n1 (stereo unspecified) | -13.2%
39 | CC(NC(=O)c1sccc1C1CC1)c1ccc2c(c1)CC(=O)N2 (stereo unspecified) | 1.66%
40 | Cc1cc(C)c(CNC(=O)NC2CCOCC2)c(=O)[nH]1 | -7.05%
41 | O=C(CC1CCCO1)Nc1ccn(Cc2cccc3cccnc23)n1 (stereo unspecified) | 2.17%
42 | CCC(C)(C)NC(=O)Nc1nnc(-c2ccccn2)s1 | 6.39%
43 | Cc1occc1C(=O)NCCOc1ccc(C(F)(F)F)cn1 | -7.62%
44 | COc1ccccc1C(C)(C)NCc1ccco1 | 5.95%
45 | CS(=O)(=O)NC1CCN(C(=O)CCn2cccn2)CC1 | -7.74%
46 | COCCCNS(=O)(=O)c1cc(C)sc1C | -11.6%

Row | SMILES | cytotoxicity at 10 µM
47 | CSc1nc(C2CC2)nc(C)c1C(=O)NCc1cc(C)on1 | -11.7%
48 | CCN(CC)S(=O)(=O)c1ccc(C(F)(F)F)cc1C#N | -13.4%
49 | CC1CCN(C(=O)Cc2ccc(S(=O)(=O)C(F)F)cc2)CC1 | 2.98%
50 | CCN(Cc1noc(C(C)(C)C)n1)Cc1ccc(C#N)cc1F | -4.45%
51 | NC(=O)Nc1cc(Br)cnc1OCC(F)(F)F | 8.28%
52 | NC(=O)c1cccc(CCNCc2cccs2)c1 | 1.68%
53 | C1CCC(N2CCCN(c3nc(C4CC4)no3)CC2)C1 | -9.13%
54 | CCC(=O)NC1CCCN(Cc2ccc(NC(C)=O)cc2)C1 (stereo unspecified) | -47.9%
55 | O=C(Nc1ccnn1Cc1ccc(Cl)cc1)C1CCS(=O)(=O)C1 (stereo unspecified) | 10.9%
56 | CC(CCc1ccccc1)CC(=O)NC1CCN(CC(N)=O)CC1 (stereo unspecified) | 9.04%
57 | CS(=O)(=O)Cc1nc(CN2CC=C(c3ccccc3)CC2)cs1 | 5.27%
58 | NC(=O)C1Cn2ccnc2C2(CCN(C(=O)c3ccncc3)CC2)O1 (stereo unspecified) | -103%
59 | CC1(C)C[C@H](CCNC(=O)c2ccncc2)c2ccccc2O1 | -5.55%
60 | O=C1CCC2(CCOC2)CN1Cc1nc2ccc(Cl)cc2[nH]1 (stereo unspecified) | 1.9%
61 | Cc1nn(C)cc1CN(C)c1nccc(-c2cn(C)nc2C)n1 | 20.2%
62 | CCOc1ccnc(N2CCN(Cc3ncccc3C)CC2)n1 | -7.32%
63 | CNc1cc(C)nc(N2CCC3(CC2)[C@H](O)C[C@@H]3OCCN(C)C)n1 | -1.26%
64 | Cc1cc(CN2CCC(CNC(=O)Cc3ccc(F)cc3)C2)[nH]n1 (stereo unspecified) | -139%
65 | COCCC1(C(=O)O)CCCN(CCOCc2ccccc2)C1 (stereo unspecified) | -12.3%
66 | CC(C)[C@@H]1CN(CC(=O)NCc2ccco2)C[C@H]1NS(=O)(=O)N(C)C | 6.11%
67 | C[C@@H]1CN(CC(C)(C)N2CCOCC2)CC[C@@]1(O)C1CCOCC1 | -1.71%
68 | Cc1ccccc1Oc1ncccc1CNC1CCC1 | -1.27%
69 | O=C(NC1CCOCC1)c1cccc(C2CCCNC2)c1 (stereo unspecified) | 2.58%

Row | SMILES | cytotoxicity at 10 µM
70 | Cc1cc2nc(C(C)C)cc(NCC(c3ccccn3)N(C)C)n2n1 (stereo unspecified) | -1.63%
71 | Cc1ncccc1OC1(C(=O)NCCC2CCCN2C)CCNCC1 (stereo unspecified) | 2.18%
72 | O=C(COCC(F)(F)C(F)F)N1CCC2(CCCN(CC3CC3)C2=O)C1 (stereo unspecified) | 4.46%
73 | O=C(CN1CCCCC1)Nc1ncc(Br)cc1Br | -9.58%
74 | CN(c1ccncn1)C1CC2(CCN(C(=O)c3ccsc3)C2)C1 (stereo unspecified) | 4.02%
75 | CCn1cnnc1CNC(=O)N1CCN(c2nccs2)CC1 | -2.72%
76 | CSCC(=O)N1CCCC(c2cc(C)[nH]n2)C1 (stereo unspecified) | -11.3%
77 | Cc1ccc(-c2nc(C(=O)N(C)C3CCN(C)CC3)cs2)c(C)c1 | -7.07%
78 | CC(C(=O)N1CCCN(Cc2ccc(C#N)cc2)CC1)n1cncn1 (stereo unspecified) | 2.6%
79 | Cc1cc(C)c(CNC(=O)N2CCCC2c2cccc(F)c2)c(=O)[nH]1 (stereo unspecified) | 5.22%
80 | CCOc1cccc2c1OCC(C(=O)NS(=O)(=O)c1ccc(Cl)s1)=C2 | -3.21%
81 | Cc1nc(C)n(CC2CCCCN2c2ncnc3ccsc23)n1 (stereo unspecified) | -2.04%
82 | COC(=O)c1cccn1C1CCN(C(=O)c2cn[nH]c2C)CC1 | -7.64%
83 | CCOc1nnc(CN2CCC(N(C)Cc3noc(C)n3)C2)s1 (stereo unspecified) | -7.3%
84 | Cc1cc(C)c(CNC(=O)NCC(O)c2cccc(F)c2)c(=O)[nH]1 (stereo unspecified) | -4.37%
85 | CCOc1cc(C(=O)N2CCCC(n3cncn3)C2)ccc1C (stereo unspecified) | -4.35%
86 | O=C(NCCOc1ccc2c(c1)CCC2)N1CCS(=O)(=O)CC1 | -1.71%
87 | c1cnnc(N2CCCC2CNCc2nc(-c3ccsc3)no2)c1 (stereo unspecified) | -7.7%
88 | COc1cccc(COCC(=O)N2CCCC(N3CCCC3)CC2)c1 (stereo unspecified) | -4.82%
89 | Cc1nn(C)c(N2CCOCC2)c1CNC1CCN(C(C)(C)C)CC1 | -3.66%
90 | Cn1c(NCC(O)c2ccc(F)cc2F)c(C#N)c(=O)n(C)c1=O (stereo unspecified) | -10.9%
91 | CC1=NN(c2ccc(C(=O)N3CCCC(n4ccnc4)C3)cc2)CC1 (stereo unspecified) | -15.6%
92 | COc1ncccc1CNc1cc(N2CCCC2CO)ncn1 (stereo unspecified) | -12.6%

Row | SMILES | cytotoxicity at 10 µM
93 | c1ncn(CC2CN(Cc3noc(C4CC4)n3)CCO2)n1 (stereo unspecified) | 1.59%
94 | CC(C)Oc1ncccc1CNC(=O)c1cc[nH]n1 | -9.12%
95 | Cc1nc(C)n(C2CCCN(C(=O)c3ccc(N(C)C)nn3)C2)n1 (stereo unspecified) | 0.722%
96 | Cc1ncccc1-c1cc2cccnc2n1CCCNC(=O)C(C)(C)C | 12.8%
97 | Cc1ccc(CN(CCN(C)C)Cc2c(C)nc3sccn23)o1 | 3.08%
98 | Cc1cc(C[C@@H]2COC[C@H]2NCc2ccc(C(C)C)cc2)on1 | -30.4%
99 | CCN(C(=O)c1ccc2nnc(C3CCN(C)C3)n2c1)C(C)C (stereo unspecified) | -112%
100 | CC(C)NC(=O)N1CCC2(C1)CN(c1ccsc1)C(=O)CN2C (stereo unspecified) | 1.18%
101 | c1cncc(CN2CCN3C[C@H](Oc4cncnc4)C[C@H]3C2)c1 | -100%
102 | COc1c(CNCc2nnc3n2CCCCC3)c(C(C)C)nn1C | 11.5%
103 | O=C(C1=CCCCC1)N1CCO[C@H]2[C@H](Oc3ccccn3)CC[C@@H]21 | 5.08%
104 | O=C(N[C@H]1CN(Cc2cccs2)[C@@H]2CCCO[C@H]12)c1cccnc1 | -5.24%
105 | COC(=O)CN1CC2(CCNCC2)COc2ccccc2S1(=O)=O | -11.7%
106 | Cc1ccc(CN2CCc3onc(COc4cccnc4)c3C2)s1 | 5.98%
107 | COc1ccc(CN2C[C@@H]3OCCN(CC4CCCO4)[C@@H]3C2)cc1 (stereo partly specified) | -0.851%
108 | Cc1cccc(C(=O)N2C[C@@H](OCc3cccnc3)[C@H]3OCCC[C@@H]32)n1 | -1.75%
109 | O=C(NCc1ccco1)[C@@]12CCO[C@@H]1CCN(c1ncccn1)C2 | 0.864%
110 | COc1cccc(CSC=C2Nc3ccccc3S(=O)(=O)N2)c1 | 3.7%
111 | CN(C)C(=O)N1C[C@H]2CC[C@@H](C1)N(Cc1nnc(C3CC3)o1)C2 | 0.266%

Source: ChEMBL document CHEMBL4513216, “Probing the Open Global Health Chemical Diversity Library for Multistage-Active Starting Points for Next-Generation Antimalarials” (ACS Infect Dis, 2020)
